The text below walks through data of ChEMBL document CHEMBL1156208, “Novel DNA-peptide interaction networks” (Bioorg Med Chem, 2010).

SMILES strings stand for the structures. Active and inactive are the calls of the source. The calls are words filed in the database; no cut-off is given here. Starred links: 1 amine or outer side, 2 acyl side, 3 side chain; linkers in the order of their positions; H or OH if unused. Non-standard residues stand in square brackets, D forms with d. Residues, ends and D or L forms follow the SMILES beside them. X1 = Cn1cc(N[*:1])cc1C(=O)[*:2]

Holding throughout (type): nucleic-acid assay
The subject of test [1] is Nucleic Acid. In words: Binding affinity to 5^-ATTTTCTCC-3^ sequence of [32P] labeled DNA at 2 uM after 120 mins by DNase1 foot printing. In outline: (§1)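 5'-32P-labeled PCR duplexes (158-mer upper strand, 135-mer lower strand) were equilibrated with varying peptide concentrations in 5 mM sodium cacodylate, pH 6.5, at room temperature for 120 min. DNase I (final 0.009 unit/mL, limited to <30% digestion) was added for 10 min at 37 °C. Products were resolved on denaturing 8% polyacrylamide/8 M urea gels and band volumes integrated to give fractional saturation. Apparent K was taken as the peptide concentration at 50% saturation. Hill coefficient came from the slope of a least-squares Hill plot using at least six points.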

Test [2] deals with Nucleic Acid. Description: Binding affinity to 5^-TTTCACA-3^ sequence of [32P] labeled DNA at 2 uM after 120 mins by DNase1 foot printing. In outline:
as §1

In test [3] the test system is Nucleic Acid. In words: Binding affinity to 13-mer DNA duplex U4A-L4T assessed as conformational change after 60 mins by circular dichroism. In outline: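 CD spectra were recorded at 37 °C after 60 min incubation. Difference spectra were obtained by subtracting the duplex-alone and peptide-alone contributions.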
For test [4], the system named is Nucleic Acid. Description: Binding affinity to 5^-GAGAAAATACC-3^ sequence of [32P] labeled DNA at 2 uM after 120 mins by DNase1 foot printing. The gist of the method:
as §1

The test system of test [5] is Nucleic Acid. Description: Binding affinity to 5^-TTTTCTC-3^ sequence of [32P] labeled DNA at 2 uM after 120 mins by DNase1 foot printing. In outline: as §1
Test [6] has as its system Nucleic Acid. Description: Binding affinity to 5^-TTTTCTCC-3^ sequence of [32P] labeled DNA at 2 uM after 120 mins by DNase1 foot printing. In outline:
as §1

The subject of test [7] is Nucleic Acid. In words: Binding affinity to 5^-GGAGAAAATACC-3^ sequence of [32P] labeled DNA at 2 uM after 120 mins by DNase1 foot printing. The gist of the method:
as §1

Test [8] has as its system Nucleic Acid. In words: Binding affinity to 5^-TTTC-3^ sequence of [32P] labeled DNA at 2 uM after 120 mins by DNase1 foot printing. The gist of the method: as §1

`Cn1cc(NC(=O)c2cc(NC(=O)[C@H](CCCCN)NC(=O)[C@H](CCCNC(=N)N)NC(=O)[C@@H]3CCCN3C(=O)[C@@H](N)Cc3cnc[nH]3)cn2C)cc1C(=O)Nc1cc(C(=O)Nc2cc(C(=O)N[C@@H](CCCNC(=N)N)C(N)=O)n(C)c2)n(C)c1`: the Ka with Nucleic Acid [1] was determined as 9.7e+06 M⁻¹; in the test on Nucleic Acid [2], 8.4e+06 M⁻¹. The result in the test on Nucleic Acid [3] was Active.

Regarding `Cn1cc(NC(=O)c2cc(NC(=O)[C@H](CCCCN)NC(=O)[C@H](CCCNC(=N)N)NC(=O)[C@@H]3CCCN3C(=O)[C@@H](N)Cc3cnc[nH]3)cn2C)cc1C(=O)Nc1cc(C(=O)Nc2cc(C(=O)N[C@@H](CCCCN)C(=O)N[C@@H](CCCNC(=N)N)C(N)=O)n(C)c2)n(C)c1` (H-HPRK[X1][X1][X1][X1]KR-NH2), the Ka in the test with Nucleic Acid [4] was found to be 2.7e+06 M⁻¹; in the test with Nucleic Acid [5], 3.4e+06 M⁻¹. Besides, the Activity result with Nucleic Acid [3] was “Dose-dependent effect”.

As for `Cn1cc(NC(=O)c2cc(NC(=O)C(CCCCN)NC(=O)[C@H](CCCNC(=N)N)NC(=O)[C@@H]3C[C@@H](O)CN3C(=O)[C@@H](N)Cc3cnc[nH]3)cn2C)cc1C(=O)Nc1cc(C(=O)Nc2cc(C(=O)N[C@@H](CCCCN)C(=O)N[C@@H](CCCNC(=N)N)C(N)=O)n(C)c2)n(C)c1` (single isomer, unassigned), the Ka amounted to 3.6e+06 M⁻¹ in the test with Nucleic Acid [6], 4.7e+06 M⁻¹ with Nucleic Acid [7] and 1.4e+06 M⁻¹ in the test on Nucleic Acid [8]. Besides, the result with Nucleic Acid [3] was Active.
